MC4R antagonist = antagonists of human melanocortin 4 receptor (MC4R). P32245. MC4R-expressing cells, MTII-stimulated cAMP, LANCE TR-FRET. inhibition, % at 6.5 µM. 360,000 compounds, 0.48% hits. AID 540295;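 active = inhibition above its plate's cutoff, the mean of tested wells on that plate plus 3 SD, cut at about 29% in these data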
Target sequence (P32245 whole entry, looked up): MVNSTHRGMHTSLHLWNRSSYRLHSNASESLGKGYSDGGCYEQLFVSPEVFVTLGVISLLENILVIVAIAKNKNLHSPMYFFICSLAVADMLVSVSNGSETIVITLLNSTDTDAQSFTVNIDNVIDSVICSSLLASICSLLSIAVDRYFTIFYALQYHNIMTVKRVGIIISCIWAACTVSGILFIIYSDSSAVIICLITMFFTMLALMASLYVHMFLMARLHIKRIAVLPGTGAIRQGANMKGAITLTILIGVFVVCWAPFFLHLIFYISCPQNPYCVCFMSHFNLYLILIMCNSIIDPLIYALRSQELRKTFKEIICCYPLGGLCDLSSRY
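Assay system: human MC4R-expressing U2OS cells; reagent: Melanotan II stimulation of cells; dosing: 6.5 µM single dose; timing: compound 30 min, challenge 1 h, detection 1 h; signal: TR-FRET cAMP assay; replicates: one well per compound, no replicates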
EBI2 antag = blocks human EBI2 receptor beta-arrestin signaling | P32249 | inhibition, % at 5 µM | 360,000 compounds, 0.81% hits | EBI2 beta-arrestin recruitment, luminescence, 7a,25-OHC stimulated; in the data active = inhibition above about 38%;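 note: enzyme fragment complementation signal reports receptor beta-arrestin coupling in cells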
Target sequence (P32249 whole entry, looked up, the tested form may be a part): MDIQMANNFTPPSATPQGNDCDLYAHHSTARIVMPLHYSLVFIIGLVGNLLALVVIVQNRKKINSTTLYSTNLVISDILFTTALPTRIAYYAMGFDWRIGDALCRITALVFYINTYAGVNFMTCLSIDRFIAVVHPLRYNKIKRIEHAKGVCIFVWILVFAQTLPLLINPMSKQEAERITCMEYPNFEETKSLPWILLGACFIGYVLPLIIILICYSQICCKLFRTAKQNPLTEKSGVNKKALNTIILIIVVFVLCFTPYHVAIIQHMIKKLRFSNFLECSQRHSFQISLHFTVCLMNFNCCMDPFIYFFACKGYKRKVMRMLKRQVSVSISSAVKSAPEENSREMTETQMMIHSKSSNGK
Myeloid diff MLP = compounds promoting myeloid differentiation; ER-HoxA9 myeloid progenitors, lysozyme-GFP differentiation, flow cytometry; calls only at 10 µM; 360,000 compounds, 1% hits;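 active = normalized GFP-positive differentiation at or above the plate's own cutoff, the solvent-only control mean plus 3 SD; inconclusive = no clear call, values can overlap the other calls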;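 note: cells exposed to compound for four days before flow analysis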
Granule exo inh = blocks lytic granule exocytosis; 360,000 compounds, 0.66% hits; inhibition, % at 10 µM; TALL-104 LAMP-1 surface exposure, flow cytometry; cells stimulated with thapsigargin and PMA;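 active = inhibition above about 55%, limit read from the data; inconclusive = no clear call, values can overlap the other calls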
MC4R barr agon = human MC4R agonism via beta-arrestin; P32245; U2OS MC4R beta-arrestin complementation, luminescence; percent of melanotan II response, DMSO zero; activation, % at 8.9 µM; 360,000 compounds, 0.98% hits;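 active = activation above a per-plate cutoff, the mean activation of sample wells on that plate plus 3 SD, cut at about 8% in these data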
U2OS cAMP counter = counter-screen for MC4R antagonists: nonselective cAMP signaling inhibitors; parental U2OS, forskolin cAMP, LANCE TR-FRET; shares compounds with MC4R antagonist; inhibition, % at 6.5 µM; 1,600 compounds, 26% hits;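 active = mean inhibition over triplicates above the low-control well mean plus 3 SD, set per campaign, cut at about 13% in these data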;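 note: signal is single emission at 671 nm which falls as cellular cAMP rises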
MC4R antag conf = human MC4R cAMP antagonism confirmation. shares compounds with MC4R antagonist. MC4R-expressing cells, MTII-stimulated cAMP, TR-FRET. inhibition, % at 6.5 µM. 1,600 compounds, 27% hits; in the data active = inhibition above about 29%
MC4R barr conf = human MC4R beta-arrestin agonism confirmation; shares compounds with MC4R barr agon; U2OS MC4R beta-arrestin recruitment, luminescence; scaled DMSO 0%, Melanotan II 100%; activation, % at 8.9 µM; 2,400 compounds, 31% hits;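 active = mean activation across replicates above the hit cutoff set in the earlier primary screen, cut at about 8% in these data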
MOR DOR agonist = counter-screen for MC4R agonists: agonists of mu-delta opioid heterodimer; shares compounds with MC4R barr agon; U2OS PathHunter beta-arrestin, beta-gal luminescence; percent of deltorphin B response, DMSO zero; activation, % at 9.2 µM; 2,400 compounds, 5.8% hits;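 active = mean activation across replicates exceeds the hit threshold derived in the earlier primary screen, cut at about 18% in these data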
Myeloid diff = myeloid differentiation induction; calls only; ER-HoxA9 myeloid progenitors, GFP/Mac1 double-positive flow; 2,300 compounds, 2% hits; shares compounds with Myeloid diff MLP; AID 651706;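 active = share of green or green-and-red cells above 9 and 9% in run 1 or 4 and 3% in run 2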
GFP autofluor = compound fluorescence in myeloid differentiation counter-screen; fluorescence response, % (no concentration beside the values); ER-HoxA9 myeloid progenitors, no estrogen, GFP autofluorescence flow cytometry; vehicle wells 0%, positive control 100%; shares compounds with Myeloid diff MLP; 2,300 compounds, 7.4% hits;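 active = over 5% cells positive for green fluorescent reporter, or over 2% positive for both it and APC stain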
EBI2 conf = confirmation of human EBI2 receptor antagonists; shares compounds with EBI2 antag; EBI2 beta-arrestin luminescence, 7a,25-OHC antagonism; inhibition, % at 5 µM; 2,400 compounds, 29% hits;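 active = inhibition of at least 50%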
EBI2 ag = EBI2 agonism counter-screen. shares compounds with EBI2 antag. EBI2-expressing cells, agonist mode, luminescence, 60 min; 0% vehicle, 100% 7α,25-dihydroxycholesterol control. activation, % at 5 µM. 2,400 tested, under 10 active. AID 652000;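 active = activation of at least 50%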
bGal counter = inhibits E. coli beta-galactosidase, counter-screen for EBI2 antagonists; shares compounds with EBI2 antag; purified beta-galactosidase, luminescent Galacton Star, 15 min; inhibition, % at 5 µM; 2,400 compounds, 1% hits; AID 652176;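 active = replicate-average signal at least 3 plate SD below neutral wells, shown as high inhibition, flagging enzyme-inhibiting false positives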;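 note: higher means stronger loss of beta-gal luminescence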
A number is an active result; 0 = inactive; ? = inconclusive; - = no result shown; + = active, no number; ! = a repeat was not active. Only some compounds are listed: those with a hit (about 3.7% of all), similar ones and a draw of the others.

SMILES	MC4R antagonist	EBI2 antag	Myeloid diff MLP	Granule exo inh	MC4R barr agon	U2OS cAMP counter	MC4R antag conf	MC4R barr conf	MOR DOR agonist	others
CC(=O)N1CCOc2ccc(S(=O)(=O)N3CC(C)CC(C)C3)cc21 (centres undefined)	0	0	0	0	0	-	-	-	-
C=CCn1c(=NC(=O)c2sc3ccccc3c2Cl)sc2cc(S(N)(=O)=O)ccc21	33	0	0	0	16	0	0	0	0
Nc1c(S(=O)(=O)c2ccccc2)c2nc3ccccc3nc2n1/N=C/c1cccc(O)c1	35	68	0	0	17	0	0	10	0	EBI2 conf=0;EBI2 ag=0;bGal counter=0
CC1=NNC(=O)/C1=C\c1cn(-c2ccccc2)nc1-c1ccc(Cl)cc1	31	91	0	0	17	0	0	33	0
COc1cccc(-c2cnc3c(NC=O)cc(-c4ccncc4)cn23)c1	0	0	0	0	0	-	-	-	-
Cc1cccc(C)c1-n1cccc1/C=C1\SC(=S)N(c2cccc(C(=O)O)c2)C1=O	37	0	0	0	20	0	0	20	0
Cc1ccc(C)c(NC(=O)CS(=O)(=O)c2cn(C)c3ccccc23)c1	0	0	0	0	0	-	-	-	-	Myeloid diff=0;GFP autofluor=0
O=C(CNC(=O)c1ccc(Oc2ccccc2)cc1)OC1CCCCC1=O (centres undefined)	34	0	+	0	0	0	0	-	-	Myeloid diff=0;GFP autofluor=0
Clc1ccccc1-c1ccc2ncnc(NCc3ccc4c(c3)OCO4)c2c1	0	0	0	0	0	-	-	-	-
Cc1cc(O)ccc1C1(c2ccc(O)cc2C)OC(=O)c2ccccc21	0	0	0	0	0	-	-	-	-
Cc1cccc(NC(=O)c2cc(NC(=O)c3ccco3)ccc2Cl)n1	0	0	0	0	0	-	-	-	-	Myeloid diff=0;GFP autofluor=0
Cc1ccc(-c2nn(-c3ccccc3)cc2C=C2C(=O)CC(C)(C)CC2=O)cc1	31	53	0	0	0	18	0	-	-	EBI2 conf=52;EBI2 ag=0;bGal counter=0
O=C(CN1C(=O)NC2(CCCC2)C1=O)Nc1cc(Cl)ccc1N1CCOCC1	0	0	0	0	0	-	-	-	-
COc1cc(C(=O)Nc2cc(-c3nc4cc(C)ccc4o3)ccc2C)cc(OC)c1OC	0	0	0	0	0	-	-	-	-
C=C(C)[C@@H]1C2=CC(C(=O)OC)=C(C[C@H](C(=C)C)[C@H]3O[C@H]3C3=C[C@H]1OC3=O)O2	36	0	0	0	0	14	45	-	-	Myeloid diff=0;GFP autofluor=0
COc1ccc(-c2cc(-c3ccccc3)c(C#N)c(S(C)(=O)=O)n2)cc1	30	66	-	0	0	17	48	-	-	EBI2 conf=72;EBI2 ag=0;bGal counter=0
CC(O)CC(=O)OC[C@]12CC[C@H]3[C@@](C)(CC[C@H]4C(C)(C)CCC[C@]34C)[C@@H]1CC(C1=CC(=O)OC1O)O2 (some centres undefined)	33	0	0	56	16	0	0	24	0
COc1ccccc1Nc1ncnc2ccccc12	0	0	0	0	0	-	-	-	-	Myeloid diff=0;GFP autofluor=0
CC(C)CC1C(=O)N(Cc2cn(CC3CCCCC3)nn2)CCS(=O)(=O)N1Cc1ccc(-c2ccncc2)cc1 (centres undefined)	0	0	0	0	0	-	-	-	-	Myeloid diff=0;GFP autofluor=0
CC1c2ccccc2N(S(=O)(=O)c2ccccc2)C1C (centres undefined)	0	0	0	0	0	-	-	-	-
CSc1nnc(N2C(=O)C(O)=C(C(=O)c3ccc(C)o3)C2c2ccc(C)cc2)s1 (centres undefined)	+	0	+	0	0	52	88	-	-	Myeloid diff=0;GFP autofluor=0
C=C(C(=O)c1ccccc1)C(C)CC(=O)c1ccccc1 (centres undefined)	33	0	0	0	0	23	50	-	-	Myeloid diff=0;GFP autofluor=99
CCCCCCCCCCCCCCCC[n+]1cccc(C(=O)N(CC)CC)c1	29!	0	0	0	13	0	50	23	0
CCOC(=O)c1ccc(NC(=O)CN2CCc3ccccc3C2)cc1	0	0	0	0	0	-	-	-	-	Myeloid diff=0;GFP autofluor=0
CCCC1=[N+](CC(=O)c2ccccc2)CCn2cccc21	29	0	0	0	0	0	0	-	-	Myeloid diff=0;GFP autofluor=0
SMILES	MC4R antagonist	EBI2 antag	Myeloid diff MLP	Granule exo inh	MC4R barr agon	U2OS cAMP counter	MC4R antag conf	MC4R barr conf	MOR DOR agonist	others
O=c1c(=Nc2ccccc2O)c(=O)c2ccccc12	34	0	+	0	0	0	0	-	-	Myeloid diff=0;GFP autofluor=0
Cc1ccc(S(=O)(=O)N[C@H](CNCc2ccccc2)C(C)C)cc1	-	0	0	0	-	-	-	-	-
CCN(c1ccc(OC)cc1)S(=O)(=O)c1nnc(NC(=O)c2ccc(C)cc2)s1	0	0	0	0	0	-	-	-	-
Cc1cc(C)c(C#N)c(SCC(=O)Nc2cccc(S(=O)(=O)N3CCCC3)c2)n1	32	0	0	0	10.0	45	82	0	0
Cc1cc(NS(=O)(=O)c2ccc(NC(=O)/C=C/c3ccccc3Cl)cc2)no1	0	0	0	0	0	-	-	-	-
CCOC(=O)c1cc(-c2csc(N/N=C/c3ccccc3Cl)n2)on1	40	0	0	0	22	14	71	13	0
C=C(C)COc1ccc(-c2ncncc2-c2ccccc2OC)c(O)c1	0	0	0	0	0	-	-	-	-
Cc1cc(N2CCN(C)CC2)nc2ccc(NC(=S)N3CCCCC3)cc12	0	0	0	0	0	-	-	-	-
CCCCNc1c(-c2cccc(-c3cc(C(C)=O)cs3)c2)nc2cc(C)ccn12	36	0	0	0	11	0	0	9.5	0
Cc1cccc(CNc2ncc(-c3cccc([N+](=O)[O-])c3)n2C)c1	33	0	0	0	0	0	0	-	-	Myeloid diff=0;GFP autofluor=0

Compound activity from PubChem.
